This is one part of a sample in which hits are shown more often than they occur.
HCT116 bCat-KO = beta-catenin-lacking colon tumor cell growth suppression; HCT116 beta-catenin knockout viability, CellTiter-Glo, 60 h; hits give low values; viability, % at 10 µM; 1.5% of 140,000 active; AID 818;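 active = viability at or under a set limit, the compound median less 4 SD, cut at about 6% in these data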;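 also: 0% = Hyamine 1622 control at 20 µM and 100% = untreated cell control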
H69AR inhibit = blocks growth of human H69AR lung tumor cells; H69AR lung tumor viability, ATP luminescence, 72 h; hits give low values; viability, % at 10 µM; 6% of 85,000 active;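 active = viability at or below 40%; inactive = viability above 40%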;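 also: multidrug resistant small cell line overexpressing MRP-1 efflux transporter; 100% = mean luminescence of untreated control wells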
Calb biofilm kill = kills Candida albicans biofilms; C. albicans biofilm + clotrimazole, Alamar Blue; inhibition, % at 6 µM; 0.14% of 85,000 active;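 active = inhibition above 20%; inactive = inhibition below 20%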;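 also: preformed 24 hr biofilms exposed to compound for 48 hr; 0% = biofilm without compound and 100% = blank killed by clotrimazole plus chlorhexidine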
Fibroblast inh = blocks proliferation of human lung fibroblasts; viability, % at 10 µM; AID 719; 1.1% of 85,000 active; LL 47 human lung fibroblast viability, ATP luminescence; hits give low values;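 active = viability at or below 50% in the single dose screen; inactive = viability above 50%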;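 also: compound exposure lasted 72 h before the ATP readout; 100% = median luminescence of untreated cell-only wells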
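material = human LL 47 lung fibroblast cells | dosing = compounds added from tenfold dosing solution, 0.1% DMSO final | timing = overnight cell rest, 72 h compound treatment at 37 °C | measured by = CellTiter-Glo luminescence measuring cellular ATP | evaluation = % viability versus median cells-only luminescence | control set = cell-only wells, no compound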
HCT116 PTEN-null = growth suppressors of cells with PTEN tumor suppressor deletion | HCT116 PTEN-null viability, CellTiter-Glo, 60 h; hits give low values | viability, % at 10 µM | 1.2% of 140,000 active;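 active = viability at or below a set limit, 4 SD under the median of all tested compounds, cut at about 3.7% in these data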;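 also: PTEN knockout HCT116 line with beta catenin targeted HCT116 as companion control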
HUVEC inhibit = human endothelial cell proliferation inhibition | AID 648 | 1.1% of 86,000 active | HUVEC proliferation, CellTiter-Glo luminescence, 72 h; hits give low values | viability, % at 10 µM (by protocol);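 active = viability at or below 30%; inactive = viability above 30%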;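 also: 100% = median luminescence of DMSO-only cell control wells on each plate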
The depositor's hits bear a star; . = no result shown.

SMILES	HCT116 bCat-KO	H69AR inhibit	Calb biofilm kill	Fibroblast inh	HCT116 PTEN-null	HUVEC inhibit
O=C(Cn1sc2ccccc2c1=O)NC12CC3CC(CC(C3)C1)C2	0.7*	.	.	.	1.1*	.
O=S(=O)(c1ccc(Nc2ccc(-c3ccc4c(c3)OCCO4)nn2)cc1)N1CCCC1	42	21*	6	65	43	16*
CCOC(=O)c1c(C)oc2c1c(C=NCC1CCCO1)c(O)c1ccccc12 (stereo not given)	70	26*	3	98	70	88
O=c1cnn(-c2ccccc2)c(-c2ccccc2)c1	20	25*	6	74	24	74
Cn1c(=NC(=O)CCl)sc2ccccc21	5.1*	1.4*	11	2.4*	5	76
Cc1ccc(Cl)cc1N1CCN(C(=O)c2cn(C)c(=O)c3c2c2ccccc2n3C)CC1	1.4*	3.4*	0	55	1.3*	33
Cc1ccc(NC(=O)C2=C(O)CCn3c2nc2ccccc23)cc1	50	26*	1	84	51	93
Cc1ccc(Nc2nc(CSc3nnc(-c4ccc(F)cc4)n3C)cs2)cc1	75	.	.	.	70	.
O=C(Nc1cccc(O)c1)c1cc(S(=O)(=O)N2CCCC2)ccc1Cl	86	87	11	102	82	108
CCOC(=O)C1=C(N)n2c(s/c(=C\c3ccco3)c2=O)=C(C(=O)OCC)C1c1ccco1 (stereo not given)	27	27*	9	29*	29	29*
C=CCn1c(Cc2ccc(OC)cc2)nnc1SCc1nc2ccccc2c(=O)[nH]1	84	98	9	102	96	89
CCOC(=O)c1c(C)n(OCc2ccccc2)c2ccc3c(no[n+]3[O-])c12	85	44	3	81	86	86
N#CCCSc1nc(N2CCOCC2)c2c(c1C#N)CCCC2	88	38*	3	81	84	89
CC(C)Cn1c(N)c(C(=O)NCC2CCCO2)c2nc3ccccc3nc21 (stereo not given)	70	36*	.	80	62	74
COc1ccccc1-c1nnc(NC(=O)c2ccc(S(=O)(=O)N(C)Cc3ccccc3)cc2)o1	22	22*	-4	67	18	17*
O=C(Oc1ccc(Cl)c2cccnc12)C12CC3CC(CC(C3)C1)C2	18	.	.	.	10	.
O=c1[nH]c2ccccc2n1CCCSc1cnc2ccccc2n1	79	38*	5	95	68	79
CCn1c(NC(C)=O)nc2ccccc21	99	94	9	103	95	83
Cc1ccc(N2CC(C(=O)Nc3ccc4c(c3)OCO4)CC2=O)cc1 (stereo not given)	91	92	10	104	107	93
Cc1ccc(/C=C/C(O)=C2/C(=O)N(C)C3(C)CC2c2ccccc2O3)cc1 (stereo not given)	5.4*	.	.	.	3.0*	.
COc1cc(C(=O)O/N=C2/C=CC(=O)C(C)=C2C)cc(OC)c1OC	18	.	.	.	2.5*	.
Cc1ccc2c(c1)NC(=O)CC(c1ccccc1)=N2	96	87	15	106	92	104
C=C(C)COc1ccc(-c2ncncc2Oc2ccc(OC)cc2)c(O)c1	85	48	-3	98	87	89
CC(C)OC(=O)c1c2nc3ccccc3nc2n2c1[nH]c(=O)c1ccccc12	24	33*	1	63	31	65
CC(C)CC(=O)NC(NC(=S)Nc1sc2c(c1C#N)CCCC2)C(Cl)(Cl)Cl (stereo not given)	82	.	.	.	88	.
SMILES	HCT116 bCat-KO	H69AR inhibit	Calb biofilm kill	Fibroblast inh	HCT116 PTEN-null	HUVEC inhibit
O=C(Oc1ccc([N+](=O)[O-])cc1)c1cncc(Br)c1	96	.	.	.	101	.
COc1ccc(Oc2c(Cl)cnn(-c3ccc(Cl)c(Cl)c3)c2=O)cc1	1.0*	.	.	.	0.7*	.
O=C(Nc1ccccc1)c1cc(S(=O)(=O)N2CCSCC2)ccc1Cl	91	.	.	.	84	.
C#CCSc1nnc(-c2sc(-c3ccccc3)nc2C)n1C	94	.	.	.	87	.
COc1cccc(CN(C)C(=O)Nc2cccc(C(F)(F)F)c2)c1OC	85	.	.	.	80	.
COc1cc(C(=O)N2CCN(c3cccc(C)c3C)CC2)cc(OC)c1OC	16	.	.	.	15	.
